The record followed here is ChEMBL document CHEMBL1125724, “Potential anti-AIDS agents. Synthesis and antiviral activity of naphthalenesulfonic acid derivatives against HIV-1 and HIV-2” (1991).

Converted amounts (≈) assume the structure as drawn. Bounds are passed on as bounds.

The subject of assay [1] is MT4. As to the kind of experiment: Compound tested for its inhibition of HIV-1 induced cytopathogenicity in MT-4 cells. The class given is functional. To be noted: Homo sapiens, read-out: ED50 (the source's name). In outline:
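MT-4 cells infected with HIV-1 (HTLV-III_B) at MOI 0.02 and incubated 4 days with a range of compound concentrations. Viable cells were counted by MTT. ED50 is the 50% antiviral dose from inhibition of virus-induced cytopathogenicity, given as the mean of two separate experiments.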
In general terms: Cytopathic effects are the visible damage that an infection or toxin causes in cultured cells.

For assay [2], the system named is MT4. The assay is described as follows: Cell viability at a concentration of 100(1.1) ug/mL (uM). The format is functional, Homo sapiens.
Assay [3] has as its target Human immunodeficiency virus type 1 reverse transcriptase (Human immunodeficiency virus 1) (UniProt Q72547). The assay is described as follows: Compound tested for % inhibition of cell-free HIV-1 Reverse Transcriptase at a concentration of 20.2 uM. The method, boiled down:
(§1)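 HIV-1 RT came from disrupted, partially purified, concentrated virions. Reaction ran 30 min at 37 °C in 50 mM Tris-HCl pH 8.4 with 2 mM DTT, 100 mM KCl, 10 mM MgCl2, 0.1% Triton X-100, [methyl-3H]dTTP (1 µCi, 30 Ci/mmol), poly(rA)·oligo(dT) template and compound. It was stopped with 5% TCA, and precipitate was filter-collected and scintillation-counted. Variation was at most 10%.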

The test system of assay [4] is MT4. As to the kind of experiment: Compound tested for its ability to reduce viability of mock-infected MT-4 cells. The format is functional. Conditions: Homo sapiens, read-out: CD50 (the source's name). In outline:
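Mock-infected MT-4 cells were incubated 4 days with a range of compound concentrations, and viability was read by MTT. CD50 is the 50% cytotoxic dose from reduced viability, given as the mean of two separate experiments.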

Assay [5] has as its system MT4. The assay is described as follows: Compound was evaluated for inhibitory effect against MT-4 cells of HIV-2 at a concentration of 4(4) ug/mL (uM). The class given is functional, Homo sapiens. The method, boiled down:
(§2)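 HIV-2 (ROD strain) infected MT-4 cells at multiplicity of infection 0.02, incubated with a range of compound concentrations for 4 days. Viable cells counted by MTT method. Per-concentration inhibition of virus-induced cytopathogenicity; values are means of two separate experiments.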

Assay [6] relates to MT4. The assay is described as follows: Cell viability at a concentration of 20(20.2) ug/mL (uM). The format is functional, Homo sapiens.
Assay [7] deals with Human immunodeficiency virus type 1 reverse transcriptase (Human immunodeficiency virus 1) (UniProt Q72547). As to the kind of experiment: Compound tested for % inhibition of cell-free HIV-1 Reverse Transcriptase at a concentration of 4 uM. In outline: as §1
For assay [8] the target is unchanged. The assay is described as follows: Inhibitory dose at a concentration 505 uM cell-free HIV-1 Reverse Transcriptase. In outline:
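HIV-1 RT from disrupted, partially purified and concentrated virions. 37 °C for 30 min in 50 mM Tris-HCl pH 8.4, 2 mM DTT, 100 mM KCl, 10 mM MgCl₂, 0.1% Triton X-100, 1 µCi [methyl-³H]dTTP, 0.01 unit poly(rA)·oligo(dT). Stopped with 5% TCA; precipitate collected on glass-fiber filters and counted by scintillation. Means of two experiments; variation ≤10%.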

The target of assay [9] is Human immunodeficiency virus type 1 protease (Human immunodeficiency virus 1) (UniProt Q72874). The assay is described as follows: Compound tested for % inhibition of giant cell formation at a concentration of 101 uM. The method, boiled down: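 MOLT-4 cells were co-cultured 24 h with an equal number of HUT-78/HTLV-III_B cells in the presence of compound. Giant (syncytial) cells were counted microscopically and inhibition of giant cell formation was scored.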

Assay [10] concerns MT4. The assay is described as follows: Compound tested for its inhibition of HIV-2 induced cytopathogenicity in MT-4 cells. The class given is functional. Conditions: Homo sapiens, read-out: ED50 (the source's name). In outline: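 MT-4 cells infected with HIV-2 (ROD) at MOI 0.02 and incubated 4 days with a range of compound concentrations. Viable cells were counted by MTT. ED50 is the dose giving 50% inhibition of virus-induced cytopathogenicity, given as the mean of two separate experiments.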

Assay [11] relates to MT4. As to the kind of experiment: Compound was evaluated for inhibitory effect against MT-4 cells of HIV-2 at a concentration of 20(20.2) ug/mL (uM). The class given is functional, Homo sapiens. In outline:
as §2

The subject of assay [12] is MT4. The assay is described as follows: Compound was evaluated for inhibitory effect against MT-4 cells of HIV-2 at a concentration of 100(101) ug/mL (uM). The class given is functional, Homo sapiens. The method, boiled down: as §2
The subject of assay [13] is MT4. As to the kind of experiment: Compound was evaluated for inhibitory effect against MT-4 cells of HIV-1 at a concentration of 0.8(0.8) ug/mL (uM). The class given is functional, Homo sapiens. In outline:
(§3)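 HIV-1 (HTLV-III_B) infected MT-4 cells at multiplicity of infection 0.02, incubated with a range of compound concentrations for 4 days. Viable cells counted by MTT method. Per-concentration inhibition of virus-induced cytopathogenicity; values are means of two separate experiments.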

Assay [14] has as its system MT4. As to the kind of experiment: Compound was evaluated for inhibitory effect against MT-4 cells of HIV-2 at a concentration of 0.8(0.8) ug/mL (uM). The format is functional, Homo sapiens. The method, boiled down: as §2
The subject of assay [15] is MT4. The assay is described as follows: Compound was evaluated for inhibitory effect against MT-4 cells of HIV-1 at a concentration of 20(20.2) ug/mL (uM). The format is functional, Homo sapiens. In outline:
as §3

For assay [16], the system named is MT4. The assay is described as follows: Cell viability at a concentration of 4(4) ug/mL (uM). The class given is functional, Homo sapiens.
The target in assay [17] is Human immunodeficiency virus type 1 reverse transcriptase (Human immunodeficiency virus 1) (UniProt Q72547). The assay is described as follows: Compound tested for % inhibition of cell-free HIV-1 Reverse Transcriptase at a concentration of 505 uM. In outline: as §1
Assay [18] concerns MT4. The assay is described as follows: Compound was evaluated for inhibitory effect against MT-4 cells of HIV-1 at a concentration of 4(4) ug/mL (uM). The class given is functional, Homo sapiens. The method, boiled down: as §3
Assay [19] concerns MT4. As to the kind of experiment: Compound was evaluated for inhibitory effect against MT-4 cells of HIV-1 at a concentration of 100(101) ug/mL (uM). The class given is functional, Homo sapiens. The method, boiled down: as §3
The subject of assay [20] is MT4. As to the kind of experiment: Cell viability at a concentration of 0.8(0.8) ug/mL (uM). The class given is functional, Homo sapiens.
Assay [21] deals with Human immunodeficiency virus type 1 reverse transcriptase (Human immunodeficiency virus 1) (UniProt Q72547).
The test system of assay [22] is MT4. As to the kind of experiment: Compound was evaluated for inhibitory effect against MT-4 cells of HIV-1 at a concentration of 20(33.4) ug/mL (uM). The class given is functional, Homo sapiens. The method, boiled down: as §3
The subject of assay [23] is MT4. The assay is described as follows: Cell viability at a concentration of 4(6.7) ug/mL (uM). The class given is functional, Homo sapiens.
For assay [24], the system named is MT4. As to the kind of experiment: Compound was evaluated for inhibitory effect against MT-4 cells of HIV-2 at a concentration of 20(33.4) ug/mL (uM). The class given is functional, Homo sapiens. In outline:
as §2

Assay [25] has as its system MT4. As to the kind of experiment: Compound was evaluated for inhibitory effect against MT-4 cells of HIV-2 at a concentration of 100(167) ug/mL (uM). The class given is functional, Homo sapiens. The method, boiled down:
as §2

Assay [26] relates to MT4. As to the kind of experiment: Compound was evaluated for inhibitory effect against MT-4 cells of HIV-1 at a concentration of 4(6.7) ug/mL (uM). The class given is functional, Homo sapiens. The method, boiled down:
as §3

Assay [27] deals with MT4. The assay is described as follows: Compound was evaluated for inhibitory effect against MT-4 cells of HIV-2 at a concentration of 4(6.7) ug/mL (uM). The format is functional, Homo sapiens. In outline: as §2
For assay [28], the system named is MT4. The assay is described as follows: Cell viability at a concentration of 0.8(1.3) ug/mL (uM). The format is functional, Homo sapiens.
The test system of assay [29] is MT4. The assay is described as follows: Cell viability at a concentration of 20(33.4) ug/mL (uM). The format is functional, Homo sapiens.
Assay [30] concerns the target Human immunodeficiency virus type 1 reverse transcriptase (Human immunodeficiency virus 1) (UniProt Q72547). To be noted: 33.4 uM.
For assay [31], the system named is MT4. As to the kind of experiment: Compound was evaluated for inhibitory effect against MT-4 cells of HIV-2 at a concentration of 0.8(1.3) ug/mL (uM). The class given is functional, Homo sapiens. In outline: as §2
Assay [32] deals with MT4. The assay is described as follows: Compound was evaluated for inhibitory effect against MT-4 cells of HIV-1 at a concentration of 100(167) ug/mL (uM). The format is functional, Homo sapiens. In outline: as §3
For assay [33], the target named is Human immunodeficiency virus type 1 reverse transcriptase (Human immunodeficiency virus 1) (UniProt Q72547). Conditions: 6.7 uM.
The test system of assay [34] is MT4. The assay is described as follows: Compound was evaluated for inhibitory effect against MT-4 cells of HIV-1 at a concentration of 0.8(1.3) ug/mL (uM). The format is functional, Homo sapiens. The method, boiled down:
as §3

Assay [35] deals with MT4. The assay is described as follows: Cell viability at a concentration of 100(167) ug/mL (uM). The class given is functional, Homo sapiens.

For `O=S(=O)([O-])c1cc(NS(=O)(=O)c2ccc(-c3ccc(S(=O)(=O)Nc4cc(S(=O)(=O)[O-])c5cccc(S(=O)(=O)[O-])c5c4)cc3)cc2)cc2c(S(=O)(=O)[O-])cccc12.[Na+].[Na+].[Na+].[Na+]`, the results for the EC50 in the assay on MT4 [1] and in the assay with MT4 [10] were 42 µg/mL and 43 µg/mL, respectively. Further, the Cell viability in the assay on MT4 [2] was 0; in the assay with MT4 [6], 0; in the assay on MT4 [16] it was 0; in the assay on MT4 [20] it was 1. Moreover, the inhibition (in general, the relative decrease from the control value, in per cent) was 0% in [3], 0% in [7], 100% in [9] and 100% in assay [17]. The CC50 with MT4 [4] is > 100 µg/mL. Moreover, the Inhibition – broadly, the change of the read-out against control, counted positive when it falls – is given as 1% in the assay with MT4 [5]; 9% in the assay with MT4 [11]; 94% with MT4 [12]; 0% in the assay with MT4 [13]; 0% in the assay with MT4 [14]; 8% in the assay with MT4 [15]. The results for the Inhibition with MT4 [18] and in the assay with MT4 [19] were 1% and 100%, respectively. The ID50 in assay [8] is 370 µg/mL.
As for `CCCCCCCCCCCCCCCC(=O)Nc1cc(S(=O)(=O)O)cc2cc(S(=O)(=O)O)cc(O)c12`, the ID50 in assay [21] is 50 µg/mL (≈ 89.6 µM). In addition, the Inhibition in the assay on MT4 [22] came to 7%; in the assay with MT4 [24], 12%; in the assay on MT4 [25], 100%; in the assay with MT4 [26], 0%; with MT4 [27], 3%; with MT4 [31], 6%. Further, the figures for the Inhibition in the assay on MT4 [32] and in the assay on MT4 [34] were 100% and 5%, respectively. Also, the Cell viability in the assay with MT4 [23] worked out at 0; in the assay with MT4 [28] it was 0; with MT4 [29] it was 1; with MT4 [35], 0. Further, the EC50 in the assay with MT4 [1] came out at 42 µg/mL (≈ 75.3 µM); in the assay with MT4 [10], 40 µg/mL (≈ 71.7 µM). Also, the CC50 with MT4 [4] was > 100 µg/mL. Moreover, the inhibition in [30] was determined as 4%; in [33] it was 9%.
